Experimental data from different studies.
Each line is one published result; the experiments were not run side by side.
TMEM97: Sigma intracellular receptor 2 (TMEM97, Homo sapiens, UniProt Q5BJF2)
tspO: tspO (Cereibacter sphaeroides, UniProt Q9RFC8)
Serine protease HTRA1 S328A: Serine protease HTRA1 (Homo sapiens, UniProt Q92743, S328A)

The Ki of `CC(C)C[C@H](NC(=O)CNC(=O)[C@H](C)NC(=O)c1ccc(S(=O)(=O)NC[C@H]2O[C@@H](C)[C@@H](O)[C@@H](O)[C@@H]2O)cc1)C(=O)N[C@@H](C)C(=O)N[C@H]1CCN(c2cc3c(cc2F)c(=O)c(C(=O)O)cn3C2CC2)C1` is reported as 1.43 µM (Fucose-binding lectin PA-IIL (lecB, Pseudomonas aeruginosa, UniProt Q9HYN5); ligand displacement, FP).
`CC(C)(C)[C@]1(O)CCN2C[C@@H]3c4ccccc4CCc4cccc(c43)[C@H]2C1` gave a Ki of 4.79 µM (TMEM97; ligand displacement, radioligand).
`COc1cc(/C=C/C(=O)CC(=O)/C=C/c2ccc(O)c(OC)c2)ccc1O` gave a Kd of 1.4 µM (tspO; binding, fluorescence).
With `COc1cc2c(cc1OC)C(=O)C(CC1CCN(Cc3ccccc3)CC1)C2` (stereo not drawn) the Ki was 0.084 µM (TMEM97; ligand displacement, radioligand).
For `NC[C@@H]1[C@H]2CN3C(=O)c4cccn4[C@@H]4NC(N)=N[C@@]43[C@@H]2[C@]2(N=C(N)N[C@H]2O)[C@H]1Cl` (single isomer, unassigned), the IC50 was 2.8 µM (Proteasome subunit beta type-8, chymotrypsin-like site (PSMB8, Homo sapiens, UniProt P28062); enzyme activity, inhibitor).
With `CC[C@@H]1SC2(CCN(C)CC2)NC1=O` the EC50 was 0.0328 µM (Muscarinic acetylcholine receptor M3 (CHRM3, Homo sapiens, UniProt P20309); calcium signal, agonist).
`CC(C)(NC(=O)O[C@@H]1CN2CCC1CC2)c1csc(-c2ccc(F)cc2)n1` has an IC50 of over 300 µM (Lysosomal acid glucosylceramidase (GBA1, Homo sapiens, UniProt P04062); enzyme activity, inhibitor).
For `CN(C)CCOC(C)(c1ccccc1)c1ccccn1` (stereo not drawn), the Ki was over 10 µM (TMEM97; ligand displacement, radioligand).
`CC(C)C[C@H](NC(=O)[C@H](CC(=O)O)NC(=O)[C@H](CC(=O)O)NC(=O)[C@H](CC(=O)O)NC(=O)[C@@H](NC(=O)[C@H](Cc1c[nH]c2ccccc12)NC(=O)[C@@H](N)CCC(=O)O)[C@@H](C)O)C(=O)N[C@@H](CO)C(=O)N[C@H](C(=O)N[C@@H](CC(C)C)C(=O)N[C@@H](C)C(=O)O)C(C)C` has a Kd of 20.5 µM (Serine protease HTRA1 S328A; binding, ITC; pH 8).
The IC50 of `CC(C)C[C@H](NC(=O)[C@H](Cc1ccccc1)NC(=O)c1cnccn1)B(O)O` is reported as over 33 µM (Serine protease HTRA2, mitochondrial (HTRA2, Homo sapiens, UniProt O43464); enzyme activity, inhibitor).
With `CC[C@H](C)[C@H](NC(=O)[C@H](Cc1c[nH]c2ccccc12)NC(=O)[C@H](C)NC(=O)[C@H](C)NC(=O)[C@H](Cc1ccc(O)cc1)NC(=O)[C@@H](N)CO)C(=O)N[C@@H](CC(=O)O)C(=O)N[C@H](C(=O)N[C@@H](CCC(=O)O)C(=O)N[C@@H](CC(=O)O)C(=O)N[C@@H](CC(C)C)C(=O)O)C(C)C` the Kd was 34 µM (Serine protease HTRA1 S328A; binding, ITC; pH 8).
`Cc1c(-c2ccccc2)no[n+]1[O-]` has an IC50 of over 50 µM (Thioredoxin glutathione reductase (Schistosoma mansoni, UniProt Q962Y6); enzyme activity, inhibitor).
`COc1ncccc1-c1cnn2ccc(N3CCN(C(=O)OC(C)C)CC3)nc12` has an IC50 of 12 µM (Acetylcholine receptor subunit alpha (CHRNA1, Homo sapiens, UniProt P02708); ion current, inhibitor).
`CC[C@H](C)[C@H](NC(=O)[C@H](Cc1c[nH]c2ccccc12)NC(=O)[C@H](C)NC(=O)[C@H](C)NC(=O)[C@H](Cc1ccc(O)cc1)NC(=O)[C@@H](N)CO)C(=O)N[C@@H](CC(=O)O)C(=O)N[C@@H](CO)C(=O)N[C@H](C(=O)N[C@@H](CC(C)C)C(=O)N[C@@H](C)C(=O)O)C(C)C` has a Kd of 3.9 µM (Serine protease HTRA1 S328A; binding, ITC; pH 8).
The Ki of `COc1cc2c(cc1OC)CN(CCc1ccc(NC(=O)c3cc(OC)c(OC)cc3NC(=O)c3cnc4ccccc4c3)cc1)CC2` is reported as 0.0178 µM (TMEM97; ligand displacement, radioligand).
With `COc1cc(C(=O)N2CC[C@@H](O)[C@@H](N)C2)cc2nc(-c3cc4ccccc4n3CC3CC3)n(C)c12` the IC50 was over 100 µM (Prostaglandin G/H synthase 2 (PTGS2, Homo sapiens, UniProt P35354); enzyme activity, inhibitor).
`Cc1cc2c(C(C)C)c(O)c(O)c(C=O)c2c(O)c1-c1c(C)cc2c(C(C)C)c(O)c(O)c(C=O)c2c1O` has a Kd of 6 µM (tspO; binding, fluorescence).
For `Cc1c2ccncc2c(C)c2c1[nH]c1ccccc12`, the Ki was over 10 µM (TMEM97; ligand displacement, radioligand).
